PubChem BioAssay AID623952 (Vanderbilt High Throughput Screening Facility, 2012)
pEC50: −log10 of the molar value.

Biological target: G protein-activated inward rectifier potassium channel 2 (Homo sapiens) + G protein-activated inward rectifier potassium channel 1 (Homo sapiens) (UniProt P48051+P48549)
Experiment: GIRK1/2 activators in cells lacking mGlu8, dose response, minus mGlu8, HEK-293 hGIRK1/2, thallium flux (AID 623952)
Conditions: HEK-293 hGIRK1/2, thallium flux FluoZin-2 fluorescence
How it was run: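 Assay system: HEK-293 cells with stable human GIRK1/2 channel expression; Incubation: dye loading ~60 min room temperature, compound 4 min pre-stimulus; Read-out basis: Vehicle-corrected F/F0 slope, four-parameter logistic fit; Technique: FluoZin-2 fluorescence thallium flux; Reagent: thallium stimulus plus EC20 glutamate.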

G protein-activated inward rectifier potassium channel 2 (Homo sapiens) + G protein-activated inward rectifier potassium channel 1 (Homo sapiens), sequence (P48051 whole entry, looked up): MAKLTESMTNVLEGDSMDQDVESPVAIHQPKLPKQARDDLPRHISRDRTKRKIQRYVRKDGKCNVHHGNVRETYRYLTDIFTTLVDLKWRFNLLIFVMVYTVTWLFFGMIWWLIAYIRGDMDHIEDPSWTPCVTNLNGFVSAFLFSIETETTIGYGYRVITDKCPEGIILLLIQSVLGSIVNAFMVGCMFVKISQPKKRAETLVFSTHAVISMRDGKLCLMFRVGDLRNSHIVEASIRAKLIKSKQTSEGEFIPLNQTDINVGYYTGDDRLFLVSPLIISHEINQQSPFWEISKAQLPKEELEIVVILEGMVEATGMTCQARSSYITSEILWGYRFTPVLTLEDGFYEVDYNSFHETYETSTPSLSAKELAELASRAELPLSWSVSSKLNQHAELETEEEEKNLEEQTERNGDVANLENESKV
G protein-activated inward rectifier potassium channel 2 (Homo sapiens) + G protein-activated inward rectifier potassium channel 1 (Homo sapiens), sequence (P48549 whole entry, looked up): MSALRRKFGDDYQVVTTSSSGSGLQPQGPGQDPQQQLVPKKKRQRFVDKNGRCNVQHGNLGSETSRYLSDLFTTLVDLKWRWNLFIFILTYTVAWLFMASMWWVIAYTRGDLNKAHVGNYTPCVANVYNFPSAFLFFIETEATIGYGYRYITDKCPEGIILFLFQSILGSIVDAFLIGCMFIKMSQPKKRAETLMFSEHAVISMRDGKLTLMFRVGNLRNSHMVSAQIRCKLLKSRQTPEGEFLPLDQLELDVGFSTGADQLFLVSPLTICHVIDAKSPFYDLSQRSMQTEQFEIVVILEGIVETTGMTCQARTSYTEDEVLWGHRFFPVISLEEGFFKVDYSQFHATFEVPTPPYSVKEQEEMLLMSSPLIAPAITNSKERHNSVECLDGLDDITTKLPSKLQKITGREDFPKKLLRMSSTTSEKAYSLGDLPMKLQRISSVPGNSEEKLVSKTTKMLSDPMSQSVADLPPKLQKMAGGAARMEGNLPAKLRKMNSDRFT

| pEC50 | SMILES |
| --- | --- |
| 5.77 | Cc1cc(NC(=O)Nc2ccccc2)n(-c2ccccc2)n1 |
| 6.60 | CCOc1ccccc1Nc1nnc(Cc2ccccc2Cl)c(=O)[nH]1 |
| 6.10 | Cc1ccc(NC(=O)Cc2ccccc2Cl)cc1S(=O)(=O)N(C)C |
| 6.15 | Cc1ccc(-c2nnn(CC(=O)NC3CC4CCC3C4)n2)cc1 (centres undefined) |
